Measured values published in ChEMBL document CHEMBL3102784, “Salicylanilide diethyl phosphates: synthesis, antimicrobial activity and cytotoxicity” (Bioorg Med Chem, 2014).
≈ marks a conversion by molar mass, not a printed value. Calls of active or inactive are those of the source. The rule behind the calls is not given here.

Key:
Mycobacterium kansasii [1] = test: Antimycobacterial activity against Mycobacterium kansasii My 235/80 after 21 days; format: functional; conditions: My 235/80, 504 h
In short: (§1)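 Micromethod MIC in Šula's semisynthetic medium at 37 °C. Compounds added in DMSO at 1000 down to 0.032 µmol/L. Isoniazid standard in sterile water at 0.5–250 µmol/L. Inocula: H37Rv 10^3, M. avium 10^5, M. kansasii 10^4. Read at 14 and 21 d, plus 7 d for M. kansasii.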

Mycobacterium kansasii [2] = test: Antimycobacterial activity against Mycobacterium kansasii 6509/96 after 14 days; format: functional; conditions: 6509/96, 336 h; in short: as §1
Escherichia coli = test: Antibacterial activity against Escherichia coli CCM 4517 at 500 micromol/L after 24 to 48 hrs by broth microdilution method; format: functional, organism-based
In short: (§2)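 Broth microdilution in Mueller–Hinton broth, compounds dissolved in DMSO, tested over a dilution series from 500 downward. MIC taken as ≥95% growth reduction (IC95) versus drug-free control. Benzylpenicillin comparator. Readings at 24 and 48 h.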

Aspergillus fumigatus [3] = test: Antifungal activity against Aspergillus fumigatus 231 after 48 hrs by broth microdilution method; format: functional; conditions: Aspergillus fumigatus, 231, 48 h
In short: (§3)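 Broth microdilution in RPMI 1640 with glutamine, fluconazole as reference. For yeasts, MIC is ≥80% growth reduction (IC80) versus control. For filamentous fungi, the value is expressed as IC50. Readings at 24 and 48 h.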

Mycobacterium kansasii [4] = test: Antimycobacterial activity against Mycobacterium kansasii My 235/80 after 14 days; format: functional; conditions: My 235/80, 336 h; in short: as §1
Pichia kudriavzevii [5] = test: Antifungal activity against Candida krusei E28 after 48 hrs by broth microdilution method; format: functional; conditions: E28, 48 h; in short: as §3
Mycobacterium avium [6] = test: Antimycobacterial activity against isoniazid, rifampicin, ethambutol and ofloxacin-resistant Mycobacterium avium My 330/88 after 14 days; format: functional; conditions: My 330/88, 336 h; in short: as §1
Mycobacterium kansasii [7] = test: Antimycobacterial activity against Mycobacterium kansasii 6509/96 after 7 days; format: functional; conditions: 6509/96, 168 h; in short: as §1
Pseudomonas aeruginosa = test: Antibacterial activity against Pseudomonas aeruginosa CCM 1961 at 500 micromol/L after 24 to 48 hrs by broth microdilution method; format: functional, organism-based; in short: as §2
[8] = test system: Trichophyton mentagrophytes; test: Antifungal activity against Trichophyton mentagrophytes 445 after 72 hrs by broth microdilution method; format: functional; conditions: Trichophyton mentagrophytes, 445, 72 h
In short: (§4)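 Filamentous dermatophyte tested by broth microdilution in RPMI 1640 with glutamine, fluconazole as reference. Value expressed as IC50 relative to growth control. Read at 72 and 120 h.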

[9] = test system: Staphylococcus epidermidis; test: Antibacterial activity against Staphylococcus epidermidis H 6966/08 after 24 hrs by broth microdilution method; format: functional; conditions: H 6966/08, 24 h; in short: as §2
Mycobacterium avium [10] = test: Antimycobacterial activity against isoniazid, rifampicin, ethambutol and ofloxacin-resistant Mycobacterium avium My 330/88 after 21 days; format: functional; conditions: My 330/88, 504 h; in short: as §1
Pichia kudriavzevii [11] = test: Antifungal activity against Candida krusei E28 after 24 hrs by broth microdilution method; format: functional; conditions: E28, 24 h; in short: as §3
Aspergillus fumigatus [12] = test: Antifungal activity against Aspergillus fumigatus 231 after 24 hrs by broth microdilution method; format: functional; conditions: Aspergillus fumigatus, 231, 24 h; in short: as §3
Trichosporon asahii [13] = test: Antifungal activity against Trichosporon asahii 1188 after 48 hrs by broth microdilution method; format: functional; conditions: Trichosporon asahii, 1188, 48 h; in short: as §3
Mycobacterium kansasii [14] = test: Antimycobacterial activity against Mycobacterium kansasii 6509/96 after 21 days; format: functional; conditions: 6509/96, 504 h; in short: as §1
Klebsiella pneumoniae [15] = test: Antibacterial activity against ESBL-positive Klebsiella pneumoniae J 14368/08 at 500 micromol/L after 24 to 48 hrs by broth microdilution method; format: functional, organism-based; in short: as §2
Trichosporon asahii [16] = test: Antifungal activity against Trichosporon asahii 1188 after 24 hrs by broth microdilution method; format: functional; conditions: Trichosporon asahii, 1188, 24 h; in short: as §3
Staphylococcus aureus [17] = test: Antibacterial activity against methicillin-resistant Staphylococcus aureus H 5996/08 after 48 hrs by broth microdilution method; format: functional; conditions: H 5996/08, 48 h; in short: as §2
[18] = test system: Mycobacterium tuberculosis; test: Antimycobacterial activity against Mycobacterium tuberculosis H37Rv My 331/88 after 21 days; format: functional; conditions: H37Rv My 331/88, 504 h; in short: as §1
[19] = test system: Mycobacterium tuberculosis; test: Antimycobacterial activity against Mycobacterium tuberculosis H37Rv My 331/88 after 14 days; format: functional; conditions: H37Rv My 331/88, 336 h; in short: as §1
Lichtheimia corymbifera [20] = test: Antifungal activity against Absidia corymbifera 272 after 24 hrs by broth microdilution method; format: functional; conditions: Lichtheimia corymbifera, 272, 24 h; in short: as §3
Candida tropicalis = test: Antifungal activity against Candida tropicalis 156 at 500 micromol/L after 24 to 48 hrs by broth microdilution method; format: functional, organism-based; in short: as §3
Staphylococcus aureus [21] = test: Antibacterial activity against Staphylococcus aureus CCM 4516/08 after 24 hrs by broth microdilution method; format: functional; conditions: CCM 4516/08, 24 h; in short: as §2
Lichtheimia corymbifera [22] = test: Antifungal activity against Absidia corymbifera 272 after 48 hrs by broth microdilution method; format: functional; conditions: Lichtheimia corymbifera, 272, 48 h; in short: as §3
[23] = test system: Staphylococcus epidermidis; test: Antibacterial activity against Staphylococcus epidermidis H 6966/08 after 48 hrs by broth microdilution method; format: functional; conditions: H 6966/08, 48 h; in short: as §2
HepG2 = test: Cytotoxicity against human HepG2 cells after 24 hrs by CellTiter assay; format: cell-based; conditions: HepG2, 24 h
In short: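 HepG2 cells (passage 27–33) in MEM with 10% FBS, L-glutamine and NEAA, seeded at 1×10^4 per well. Treated next day with compounds at 0.1–100 µM (or 0.1–25 µmol/L), triplicates, <1% DMSO, for 24 h at 37 °C, 5% CO2. MTS reagent added for 2 h, absorbance read at 490 nm. IC50 taken against untreated (100%) and 10% DMSO (0%) controls.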

Enterococcus sp. = test: Antibacterial activity against Enterococcus sp. J 14365/08 at 500 micromol/L after 24 to 48 hrs by broth microdilution method; format: functional, organism-based; in short: as §2
Klebsiella pneumoniae [24] = test: Antibacterial activity against Klebsiella pneumoniae D 11750/08 at 500 micromol/L after 24 to 48 hrs by broth microdilution method; format: functional, organism-based; in short: as §2
Mycobacterium kansasii [25] = test: Antimycobacterial activity against Mycobacterium kansasii My 235/80 after 7 days; format: functional; conditions: My 235/80, 168 h; in short: as §1
Staphylococcus aureus [26] = test: Antibacterial activity against methicillin-resistant Staphylococcus aureus H 5996/08 after 24 hrs by broth microdilution method; format: functional; conditions: H 5996/08, 24 h; in short: as §2
Nakaseomyces glabratus = test: Antifungal activity against Candida glabrata 20/I at 500 micromol/L after 24 to 48 hrs by broth microdilution method; format: functional, organism-based; in short: as §3
[27] = test system: Trichophyton mentagrophytes; test: Antifungal activity against Trichophyton mentagrophytes 445 after 120 hrs by broth microdilution method; format: functional; conditions: Trichophyton mentagrophytes, 445, 120 h; in short: as §4
Candida albicans [28] = test: Antifungal activity against Candida albicans ATCC 44859 after 24 hrs by broth microdilution method; format: functional; conditions: ATCC 44859, 24 h; in short: as §3
Candida albicans [29] = test: Antifungal activity against Candida albicans ATCC 44859 after 48 hrs by broth microdilution method; format: functional; conditions: ATCC 44859, 48 h; in short: as §3
Staphylococcus aureus [30] = test: Antibacterial activity against Staphylococcus aureus CCM 4516/08 after 48 hrs by broth microdilution method; format: functional; conditions: CCM 4516/08, 48 h; in short: as §2

| SMILES | MIC (Mycobacterium kansasii [1]) [µM] | MIC (Mycobacterium kansasii [2]) [µM] | Activity (Escherichia coli) | MIC50 (Aspergillus fumigatus [3]) [µM] | MIC (Mycobacterium kansasii [4]) [µM] | MIC80 (Pichia kudriavzevii [5]) [µM] | MIC (Mycobacterium avium [6]) [µM] | MIC (Mycobacterium kansasii [7]) [µM] | Activity (Pseudomonas aeruginosa) | MIC50 [8] [µM] | MIC95 [9] [µM] | MIC (Mycobacterium avium [10]) [µM] | MIC80 (Pichia kudriavzevii [11]) [µM] | MIC50 (Aspergillus fumigatus [12]) [µM] | MIC80 (Trichosporon asahii [13]) [µM] | MIC (Mycobacterium kansasii [14]) [µM] | Activity (Klebsiella pneumoniae [15]) | MIC80 (Trichosporon asahii [16]) [µM] | MIC95 (Staphylococcus aureus [17]) [µM] | MIC [18] [µM] | other results |
| --- | --- | --- | --- | --- | --- | --- | --- | --- | --- | --- | --- | --- | --- | --- | --- | --- | --- | --- | --- | --- | --- |
| CCOP(=O)(OCC)Oc1ccc(Br)cc1C(=O)Nc1cccc(Br)c1 | 8 (≈ 4.06 µg/mL) | 8 (≈ 4.06 µg/mL) | inactive | > 500 | 8 (≈ 4.06 µg/mL) | > 500 | 16 (≈ 8.11 µg/mL) | 4 (≈ 2.03 µg/mL) | inactive | > 500 | 31.2 (≈ 15.8 µg/mL) | 16 (≈ 8.11 µg/mL) | > 500 | > 500 | > 500 | 8 (≈ 4.06 µg/mL) | inactive | > 500 | 250 (≈ 127 µg/mL) | 2 (≈ 1.01 µg/mL) | MIC [19]: 2 µM (≈ 1.01 µg/mL); MIC50 (Lichtheimia corymbifera [20]): > 500 µM; Activity (Candida tropicalis): inactive; MIC95 (Staphylococcus aureus [21]): 31.2 µM (≈ 15.8 µg/mL); MIC50 (Lichtheimia corymbifera [22]): > 500 µM; MIC95 [23]: 250 µM (≈ 127 µg/mL); IC50 (HepG2): 4.41 µM; Activity (Enterococcus sp.): inactive; Activity (Klebsiella pneumoniae [24]): inactive; MIC (Mycobacterium kansasii [25]): 4 µM (≈ 2.03 µg/mL); MIC95 (Staphylococcus aureus [26]): 31.2 µM (≈ 15.8 µg/mL); Activity (Nakaseomyces glabratus): inactive; MIC50 [27]: > 500 µM; MIC80 (Candida albicans [28]): > 500 µM; MIC80 (Candida albicans [29]): > 500 µM; MIC95 (Staphylococcus aureus [30]): 250 µM (≈ 127 µg/mL) |
| CCOP(=O)(OCC)Oc1ccc(Br)cc1C(=O)Nc1ccc(Br)cc1 | 4 (≈ 2.03 µg/mL) | 4 (≈ 2.03 µg/mL) | inactive | 500 (≈ 254 µg/mL) | 4 (≈ 2.03 µg/mL) | 125 (≈ 63.4 µg/mL) | 8 (≈ 4.06 µg/mL) | 4 (≈ 2.03 µg/mL) | inactive | 3.9 (≈ 1.98 µg/mL) | 1.95 (≈ 0.989 µg/mL) | 8 (≈ 4.06 µg/mL) | 125 (≈ 63.4 µg/mL) | 500 (≈ 254 µg/mL) | 62.5 (≈ 31.7 µg/mL) | 4 (≈ 2.03 µg/mL) | inactive | 62.5 (≈ 31.7 µg/mL) | 3.9 (≈ 1.98 µg/mL) | 2 (≈ 1.01 µg/mL) | MIC [19]: 2 µM (≈ 1.01 µg/mL); MIC50 (Lichtheimia corymbifera [20]): 125 µM (≈ 63.4 µg/mL); Activity (Candida tropicalis): inactive; MIC95 (Staphylococcus aureus [21]): 7.81 µM (≈ 3.96 µg/mL); MIC50 (Lichtheimia corymbifera [22]): 125 µM (≈ 63.4 µg/mL); MIC95 [23]: 1.95 µM (≈ 0.989 µg/mL); IC50 (HepG2): 5.6 µM; Activity (Enterococcus sp.): inactive; Activity (Klebsiella pneumoniae [24]): inactive; MIC (Mycobacterium kansasii [25]): 2 µM (≈ 1.01 µg/mL); MIC95 (Staphylococcus aureus [26]): 3.9 µM (≈ 1.98 µg/mL); Activity (Nakaseomyces glabratus): inactive; MIC50 [27]: 3.9 µM (≈ 1.98 µg/mL); MIC80 (Candida albicans [28]): > 500 µM; MIC80 (Candida albicans [29]): > 500 µM; MIC95 (Staphylococcus aureus [30]): 7.81 µM (≈ 3.96 µg/mL) |
